From PubChem BioAssay
Shown are actives, neighbours in structure and some others; about 3.5% of the full set was active somewhere.
MrgX1 ag: agonists of human MrgX1 receptor; 310,000 tested, 0.44% active; MrgX1-HEK293 cells, Fluo-4 calcium fluorescence, agonist mode; hits give high values; B-score at 10 µM; Q96LB2;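 active = calcium response B-score plate-corrected fluorescence ratio at least 3 library SD, with starting fluorescence B-score inside 5 SD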
Target sequence (Q96LB2 whole entry, looked up): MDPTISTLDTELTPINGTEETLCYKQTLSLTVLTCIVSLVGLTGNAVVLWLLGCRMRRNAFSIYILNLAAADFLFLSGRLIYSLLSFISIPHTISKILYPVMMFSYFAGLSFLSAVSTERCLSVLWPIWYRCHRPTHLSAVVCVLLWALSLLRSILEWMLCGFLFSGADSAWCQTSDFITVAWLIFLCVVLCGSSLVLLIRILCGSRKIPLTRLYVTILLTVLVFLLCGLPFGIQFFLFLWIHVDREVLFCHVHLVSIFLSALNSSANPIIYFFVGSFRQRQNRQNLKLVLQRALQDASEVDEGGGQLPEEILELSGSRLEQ
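System: HEK293 cells stably expressing human MrgX1 receptor; Dosing: test compound in the initial addition of three; Schedule: overnight plating, then 30 min 37 °C plus 30 min room-temperature dye loading; Detection: kinetic calcium dye fluorescence, Fluo-4 NW; Controls: per-plate positive and negative controls for Z′ factor.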
MrgX1 allo act: allosterically activates human MrgX1 receptor signaling; MrgX1-HEK293, Fluo-4 calcium flux, FDSS; hits give high values; B-score at 10 µM; 310,000 tested, 0.63% active; AID 588675;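 active = plate-corrected calcium response at least 3 library SD above typical, normal starting fluorescence, not activating the receptor alone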;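 note: compound read alongside a low EC10 to EC30 dose of BAM8-22 agonist; peak minus trough fluorescence over baseline measured at the second addition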
RGS4 act: potentiators or activators of RGS4 | 310,000 tested, 0.92% active | B-score at 10 µM | HEK293 M3R/inducible RGS4, carbachol calcium flux Fluo4; hits give low values | AID 463111;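 active = B-score of the integrated calcium signal more than 4 SD below the library mean, with starting fluorescence not abnormally high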;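 note: negative B-score means reduced calcium response which marks RGS4 activation or potentiation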
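System – HEK293 FlpIn-TREx cells, stable M3R, doxycycline-inducible RGS4 · Reagent – ECmax carbachol challenge · Times – compound preincubation 20 min at room temperature before agonist · Technique – Fluo4 fluorescence kinetic imaging of calcium · Measure – B score of integrated Fluo4 ratio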
RGS4 inh: inhibitors of human RGS4. HEK293 M3R/RGS4 inducible, Fluo-4 calcium flux; hits give high values; triggered by carbachol at its EC20. B-score at 10 µM. AID 463165. P49798. 310,000 tested, 0.45% active;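 active = B-score, a plate-corrected calcium signal, over three deviations above library mean, with baseline fluorescence within five deviations of library mean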;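 note: RGS4 expression induced by doxycycline in cells with stable M3 receptor; B-score is computed from the integrated fluorescence ratio over baseline after carbachol; higher B-score means a larger calcium signal and so more RGS4 inhibition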
Target sequence (P49798 whole entry, looked up): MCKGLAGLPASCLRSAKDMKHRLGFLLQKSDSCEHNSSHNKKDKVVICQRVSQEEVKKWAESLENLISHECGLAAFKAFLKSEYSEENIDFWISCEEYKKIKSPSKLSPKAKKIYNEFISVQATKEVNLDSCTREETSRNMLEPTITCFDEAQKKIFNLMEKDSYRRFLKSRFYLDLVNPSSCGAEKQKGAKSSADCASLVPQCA
MrgX1 antagonist: antagonists of human MrgX1 receptor. MRGX1-HEK293 calcium flux, Fluo-4, BAM8-22 antagonism; hits give low values. B-score at 10 µM. 310,000 tested, 1.3% active. AID 588676;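 active = calcium-response B-score plate-corrected more than 3 library SD below zero, starting fluorescence within 5 deviations, no agonist response on first addition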;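 note: peak minus trough fluorescence over baseline after final BAM8-22 challenge near maximal dose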
RGS4 inh valid: RGS4 inhibitor validation; shares compounds with RGS4 inh; HEK293 M3R/RGS4, carbachol calcium Fluo-4 fluorescence; carbachol added at its EC20; 0 = buffer wells, 100 = carbachol control; calcium response, % at 10 µM; 1,700 tested, 65% active; AID 492999;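 active = duplicate-averaged calcium response above the buffer-only control mean plus 5 SD of those controls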;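 note: integrated fluorescence ratio F max minus min over baseline F0; higher response in RGS4-induced cells means RGS4 inhibition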
RGS4 uninduced: counter-screen for RGS4 inhibitors: effect in non-induced cells. activity (percent), % at 10 µM. shares compounds with RGS4 inh. HEK293 M3R non-induced, carbachol calcium Fluo-4; submaximal (EC20) carbachol stimulus; buffer wells 0%, carbachol control wells 100%. 1,900 tested, 20% active; call rule not given here;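 note: RGS4 induction absent so cells express M3R without RGS4; higher means more calcium signal and flags a non-specific hit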
M3R basal Ca ctr: second counter-screen for RGS4 inhibitors: non-induced cells without carbachol; shares compounds with RGS4 inh; HEK293 M3R/RGS4 non-induced, Fluo-4 calcium, no carbachol; normalised: buffer wells 0%, carbachol wells 100%; calcium response (agonist-mode artifact), % at 10 µM; 1,900 tested, 22% active;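 active = duplicate-averaged calcium rise in uninduced cells above buffer wells' mean plus 5 SD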
The depositor's hits bear a star; i = inactive; . = no result shown.

SMILES	MrgX1 ag	MrgX1 allo act	RGS4 act	RGS4 inh	MrgX1 antagonist	RGS4 inh valid	RGS4 uninduced	M3R basal Ca ctr
COc1ccc(S(=O)(=O)N2CCCC2=O)cc1N(C)S(C)(=O)=O	i	i	i	i	i	.	.	.
COCCN(Cc1cc2cc(C)ccc2[nH]c1=O)S(=O)(=O)c1ccc(Cl)cc1	i	i	i	i	i	.	.	.
O=C(CNC(=O)Cc1ccccc1)NCC(=O)OCC(=O)c1ccc(F)cc1	i	i	i	i	i	.	.	.
COc1ccc(-c2csc(Nc3cc(C)ccn3)n2)cc1C	i	i	i	9.77*	i	34.0%*	39.0%*	i
C/C(=N\N=C(/N)SC1CC(=O)N(c2ccccc2)C1=O)c1cccs1 (stereo not drawn)	i	i	i	i	i	.	i	i
CCn1c2ccccc2c2cc(C3C(C#N)=C(N)Oc4n[nH]c(COC)c43)ccc21 (stereo not drawn)	i	i	i	25.2*	i	39.0%*	33.5%*	i
COc1ccc(N2CCN(C3CCCN(Cc4cccc(C(C)=O)c4)C3)CC2)cc1 (stereo not drawn)	i	i	i	i	i	.	.	.
CC(=O)Oc1ccc(N(C(C)=O)S(=O)(=O)c2ccc3ccccc3c2)cc1	i	i	i	i	i	.	.	.
Cc1ccc(C)c(-c2cc(C(=O)Nc3sc(C)c(C)c3C(N)=O)c3ccccc3n2)c1	i	i	i	i	i	.	i	7.0%*
O=S(=O)(/N=C(\Sc1ccc(Cl)cc1)c1ccccc1)c1ccccc1	i	i	i	i	i	i	i	18.5%*
Cc1cc2cc(C(c3nnnn3C(C)(C)C)N(Cc3ccco3)CC3CCCO3)c(=O)[nH]c2cc1C (stereo not drawn)	i	i	i	5.38*	i	18.5%*	i	i
O=c1[nH]c2ccc(Br)cc2c(-c2ccccc2)c1CN1CCOCC1	i	i	i	7.52*	i	19.0%*	48.5%*	i
OCC[C@H]1C[C@@H](O)[C@H](O)[C@]2(Cc3ccccc3CCO2)O1	i	i	.	.	i	.	.	.
CCN(CCO)c1nc(SC)nc2c1sc1nc(-c3ccco3)c3c(c12)CCC3	i	i	i	i	i	i	i	i
CCN(CC)CCCNC(=O)c1ccc2c(SCC(=O)O)c3c(nc2c1)CCC3	i	i	i	i	i	.	.	.
COc1ccc(NC(=O)CC2C(=O)NCCN2C(=O)Nc2ccc(C(F)(F)F)cc2)cc1 (stereo not drawn)	i	i	i	8.84*	i	20.5%*	29.0%*	i
Cc1nn(CC(=O)NCCc2cccs2)c(=O)c2nn(-c3ccccc3)c(C)c12	i	i	i	i	i	.	i	35.0%*
COCCCNC(=O)Cn1cc(/C=C(\C#N)C(=O)NC2CC2)c2ccccc21	i	i	i	i	i	.	.	.
O=C(Nc1nc(-c2cccc3ccccc23)cs1)c1cnccn1	i	i	i	5.45*	i	28.5%*	34.5%*	i
CC(C)CC(C(=O)NC(C)(C)C)N(Cc1ccccc1Cl)C(=O)c1snc(C(N)=O)c1N (stereo not drawn)	i	i	i	i	i	.	.	.
COc1cccc(CNc2ncc(Br)cc2Br)c1O	i	i	i	i	i	.	.	.
COc1cc(OC)cc(C(=O)NC2CC3CCC(C2)N3Cc2ccco2)c1 (stereo not drawn)	.	.	i	i	.	.	.	.
CC1(C)c2ccccc2-n2c1cc1oc(=O)cc(O)c1c2=O	i	i	i	i	i	.	.	.
Cc1ccsc1C(=O)N1CCc2ccccc2C1	i	i	i	i	i	.	.	.
C/C(=N\N=C1\NC(=O)C(CC(=O)Nc2ccc(C)c(Cl)c2)S1)C(C)C (stereo not drawn)	i	i	i	i	i	.	29.5%*	i
SMILES	MrgX1 ag	MrgX1 allo act	RGS4 act	RGS4 inh	MrgX1 antagonist	RGS4 inh valid	RGS4 uninduced	M3R basal Ca ctr
COc1cccc(CN2CC(C(=O)NCCSc3nnnn3C)CCC2=O)c1 (stereo not drawn)	i	i	i	i	i	.	.	.
COC(=O)/C=C/C(=O)Nc1cccc(C(F)(F)F)c1	i	i	i	6.69*	i	13.0%*	44.0%*	i
O=C(Nc1nncs1)C1CC(=O)N(CCc2ccc(F)cc2)C1 (stereo not drawn)	i	i	i	i	i	.	.	.
Cc1nc(N2C(=O)C(=O)/C(=C(/O)c3ccccc3)C2c2ccco2)sc1C (stereo not drawn)	i	i	i	6.39*	i	8.5%*	i	i
O=Nc1c(O)n(Cc2ccc(Cl)c(Cl)c2)c2ccccc12	i	i	i	14.7*	i	15.5%*	39.0%*	i
Oc1ccc(Cl)cc1C=NCCc1ccccc1	i	i	i	5.02*	i	21.5%*	35.0%*	11.0%*
COc1ccccc1CNS(=O)(=O)c1ccc2c(c1)NC(=O)C(C)S2 (stereo not drawn)	i	i	i	i	i	.	.	.
CCCn1c(N)c(N(CCOC)C(=O)c2cc(S(=O)(=O)N3CCCCCC3)ccc2OC)c(=O)[nH]c1=O	i	i	i	i	i	.	.	.
Cc1ccc(C(=O)N/C(=C\c2cccc([N+](=O)[O-])c2)C(=O)Nc2cccc(C(=O)O)c2)cc1	i	i	i	i	i	.	.	.
O=C(COc1ccc([N+](=O)[O-])cc1Cl)NCC1CCCO1 (stereo not drawn)	i	i	i	i	i	.	.	.
CCc1ccc2c(CN3CCC(C(=O)OC)CC3)cc(=O)oc2c1	i	i	i	7.23*	i	13.0%*	i	i
COc1ccc(C(=O)c2sc(Nc3ccccc3F)nc2N)cc1	i	i	i	i	i	.	i	i
CC(C)Sc1cc(N2CCOCC2)nc(-c2ccc(Cl)cc2)n1	i	i	i	5.23*	i	12.5%*	28.5%*	i
COc1ccccc1CN=C1NC(=O)C(CC(=O)Nc2ccc(C(C)=O)cc2)S1 (stereo not drawn)	i	i	i	i	i	i	i	i
Cc1[nH]n(-c2ncc(-c3ccc(Cl)cc3)s2)c(=O)c1C(c1ccc(Cl)cc1)C(C#N)C#N (stereo not drawn)	i	i	i	18.5*	i	30.0%*	i	47.5%*
Cc1cc(C)n(-c2ccc(NC(=O)C3CCCCN3C(=O)c3sccc3C)cc2)n1 (stereo not drawn)	i	i	i	i	i	.	.	.
CCOC(=O)Cc1csc(SCC(=O)NC2CCCC(C)C2C)n1 (stereo not drawn)	i	i	i	i	i	.	.	.
